The results in this text go back to ChEMBL document CHEMBL3734737, “Synthesis and Evaluation of a Radioiodinated Tracer with Specificity for Poly(ADP-ribose) Polymerase-1 (PARP-1) in Vivo” (J Med Chem, 2015).

A short description of series [1]: Octanol-water partition coefficient, log P of the compound at 0.5 to 1.5 mg/ml by HPLC method. In kind it is physicochemical. In a few lines:
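Samples of 0.5–1.5 mg/mL in MeCN/PBS were run in triplicate on reverse-phase C18 HPLC. The gradient was PBS/MeCN at 1.0 mL/min, with PBS at pH 4.0, 7.4 and 10.0. Retention times were calibrated against seven standards of known chromatographic hydrophobicity index (CHI) to give non-ionized CHI, from which log P was derived.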

For series [2], the target named is Poly [ADP-ribose] polymerase 1 (Homo sapiens, UniProt P09874). The series is described as follows: Inhibition of PARP1 (unknown origin) incubated for 10 mins using biotinylated NAD+ and activated DNA by colorimetric assay.
For another series, the target named is albumin (Homo sapiens, UniProt P02768). In words: Protein binding to human serum albumin at 0.5 to 1.5 mg/ml by HPLC method. The series is classed as ADME. The following applies: read-out: PPB (converted).
In another series the test system is Brain. The series is described as follows: Drug level in brain of human U87MG-Luc2 cells xenografted CD1 mouse at 0.8 to 1.1 MBq, iv after 30 mins by gamma counting method. The series is classed as ADME, organism-based. The following applies: in vivo, 0.5 h. Summed up:
(§1)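 Female 7–11 week CD1 nude mice carrying subcutaneous U87MG-Luc2 flank xenografts (5×10^6 cells; used 21–30 days post-implant) got a tail-vein bolus of 0.8–1.1 MBq [123I]-tracer in 10% EtOH/0.9% saline. They were killed by CO2 at 30 min (n=3). Tissues were fixed in formaldehyde, weighed and gamma counted. Background was subtracted and %ID/g was derived from a dose-stock control.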

A further series relates to Liver. The series is described as follows: Drug level in liver of human U87MG-Luc2 cells xenografted CD1 mouse at 0.8 to 1.1 MBq, iv after 30 mins by gamma counting method. The series is classed as ADME, organism-based. The following applies: in vivo, 0.5 h. Summed up: as §1
The nature of series [3]: Drug level in small bowel matter of human U87MG-Luc2 cells xenografted CD1 mouse at 0.8 to 1.1 MBq, iv after 30 mins by gamma counting method. The series is classed as ADME, organism-based. The note with it: in vivo, 0.5 h. In a few lines: as §1
A general note: Xenograft models place foreign cells or tissue in a host animal.

The nature of series [4]: Drug level in solid feces of human U87MG-Luc2 cells xenografted CD1 mouse at 0.8 to 1.1 MBq, iv after 30 mins by gamma counting method. In kind it is ADME, organism-based. The following applies: in vivo, 0.5 h, TDE = time-dependent effect. Summed up: as §1
Series [5] in a line: Intrinisc clerarance in human liver microsomes assessed as residual compound level at 60 uM preincubated for 10 mins followed by NADPH addition in KH2PO4 at pH 7.4 by LC-MS method. The series is classed as ADME. The following applies: read-out: CLH. In general terms: Liver microsomes are vesicles of endoplasmic reticulum, rich in cytochrome P450 enzymes.
Series [6] can be described thus: Metabolic stability in black-6 mouse plasma assessed as residual compound level at 250 uM incubated for 20 hrs by LC-MS method. The series is classed as ADME, cell-free. The note with it: read-out: Stability. In a few lines: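 Plasma was taken from EDTA-treated female black-6 mouse blood. Compound (10 μL of 250 μM stock into 50 μL plasma; DMSO <1%) was held at room temperature for 0 or 20 h. It was MeOH-precipitated and measured by LC-MS (SIM) against an internal standard, as % parent relative to a no-plasma control. Three experiments, ± SD.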

albumin, sequence (P02768 whole entry): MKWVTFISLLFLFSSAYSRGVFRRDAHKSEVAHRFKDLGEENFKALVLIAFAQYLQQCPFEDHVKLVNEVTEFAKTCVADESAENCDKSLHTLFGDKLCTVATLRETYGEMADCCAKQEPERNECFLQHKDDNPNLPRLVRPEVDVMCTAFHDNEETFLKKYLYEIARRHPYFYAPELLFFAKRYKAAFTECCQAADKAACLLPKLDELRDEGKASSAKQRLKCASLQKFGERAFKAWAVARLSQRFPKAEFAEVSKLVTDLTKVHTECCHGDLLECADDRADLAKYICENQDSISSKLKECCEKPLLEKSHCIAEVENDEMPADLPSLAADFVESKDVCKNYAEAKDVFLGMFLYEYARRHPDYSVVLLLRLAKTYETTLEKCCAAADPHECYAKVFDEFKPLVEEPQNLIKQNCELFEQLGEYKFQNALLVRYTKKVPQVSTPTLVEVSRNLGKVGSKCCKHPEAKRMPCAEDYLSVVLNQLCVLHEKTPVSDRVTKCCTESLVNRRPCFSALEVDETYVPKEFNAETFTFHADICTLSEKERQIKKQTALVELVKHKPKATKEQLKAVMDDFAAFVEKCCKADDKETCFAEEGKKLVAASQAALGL
Poly [ADP-ribose] polymerase 1, sequence (P09874 whole entry): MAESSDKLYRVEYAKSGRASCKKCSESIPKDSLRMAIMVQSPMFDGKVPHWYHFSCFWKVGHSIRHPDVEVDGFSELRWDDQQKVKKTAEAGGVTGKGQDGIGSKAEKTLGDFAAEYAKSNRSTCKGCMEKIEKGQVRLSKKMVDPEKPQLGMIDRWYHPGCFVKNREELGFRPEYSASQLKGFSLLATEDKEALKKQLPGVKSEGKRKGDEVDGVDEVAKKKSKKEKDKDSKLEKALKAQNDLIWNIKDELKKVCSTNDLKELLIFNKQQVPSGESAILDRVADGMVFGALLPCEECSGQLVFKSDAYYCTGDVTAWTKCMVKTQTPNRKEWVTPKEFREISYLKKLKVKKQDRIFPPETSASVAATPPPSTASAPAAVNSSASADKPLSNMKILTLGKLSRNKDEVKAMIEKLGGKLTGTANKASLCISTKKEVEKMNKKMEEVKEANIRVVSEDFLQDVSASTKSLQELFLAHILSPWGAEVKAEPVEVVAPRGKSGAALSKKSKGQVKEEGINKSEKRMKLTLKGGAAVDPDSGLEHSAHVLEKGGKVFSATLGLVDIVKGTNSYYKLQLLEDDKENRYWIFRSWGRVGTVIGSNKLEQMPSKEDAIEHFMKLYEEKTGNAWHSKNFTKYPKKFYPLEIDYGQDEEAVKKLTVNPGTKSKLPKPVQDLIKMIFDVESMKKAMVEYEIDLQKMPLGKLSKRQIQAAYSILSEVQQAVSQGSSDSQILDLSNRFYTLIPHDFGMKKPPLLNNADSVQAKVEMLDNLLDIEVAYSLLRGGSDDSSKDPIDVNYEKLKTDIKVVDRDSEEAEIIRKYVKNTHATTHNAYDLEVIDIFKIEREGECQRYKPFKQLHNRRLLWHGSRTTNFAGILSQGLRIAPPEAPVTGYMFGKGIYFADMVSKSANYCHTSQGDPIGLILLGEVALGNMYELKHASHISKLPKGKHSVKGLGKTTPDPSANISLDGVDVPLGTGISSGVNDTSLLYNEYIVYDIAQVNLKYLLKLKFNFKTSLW

On to `COc1ccc(C(=O)N2CCN(C(=O)c3cc(Cc4n[nH]c(=O)c5ccccc45)ccc3F)CC2)cc1I`, for which, in [1], the logP was 2.95. Further, in [2], half-maximal inhibition (IC50) required 17.6 nM. Further, the fraction unbound on albumin was 0.035.

`O=C(COc1ccc(I)cc1)N1CCN(C(=O)c2cc(Cc3n[nH]c(=O)c4ccccc34)ccc2F)CC1` returned a logP in series [1] of 3.25. In series [2], this compound yielded an IC50 of 3 nM. The fraction unbound on albumin was 0.019.

With `O=C(c1ccc([123I])cc1)N1CCN(C(=O)c2cc(Cc3n[nH]c(=O)c4ccccc34)ccc2F)CC1`, the Drug uptake entry was “Not Active” with Brain, “Active” with Liver, “Active” in series [3] and “tde” in [4].

Take `O=C(Cc1cccc(I)c1)N1CCN(C(=O)c2cc(Cc3n[nH]c(=O)c4ccccc34)ccc2F)CC1`: the logP in series [1] was determined as 3.13. Moreover, the IC50 in series [2] stood at 5.8 nM. Also, the fraction unbound at albumin is 0.025.

In turn, `Cc1ccc(C(=O)N2CCN(C(=O)c3cc(Cc4n[nH]c(=O)c5ccccc45)ccc3F)CC2)cc1I` gave a logP in series [1] of 3.23. The compound further had an IC50 in series [2] of 16.9 nM. For the same compound, on albumin, the fraction unbound is 0.024.

As for `O=C(c1ccc(I)cc1)N1CCN(C(=O)c2cc(Cc3n[nH]c(=O)c4ccccc34)ccc2F)CC1`, the logP in series [1] turned out to be 3. Further, in [5], the microsomal CLint at 60 µM was determined as 85 µL/min/mg. The remaining at 20 h, 250 µM in series [6] came to 98%. Also, the fraction unbound at albumin is 0.038.

`O=C(c1cccc(I)c1)N1CCN(C(=O)c2cc(Cc3n[nH]c(=O)c4ccccc34)ccc2F)CC1` displayed a logP in [1] of 2.97. In addition, the fraction unbound at albumin is 0.039.

Compound `O=C(c1cc(Cc2n[nH]c(=O)c3ccccc23)ccc1F)N1CCN(S(=O)(=O)c2ccc(I)cc2)CC1` gave a logP in series [1] of more than 3.25. Besides, the IC50 in series [2] worked out at 22.6 nM. Also, at albumin, the fraction unbound was 0.016.

As for `O=C1CN=C(c2ccccn2)c2cc(Br)ccc2N1` [BROMAZEPAM], the fraction unbound on albumin is 0.4.

Regarding `CCCC1O[C@@H]2C[C@H]3[C@@H]4CCC5=CC(=O)C=C[C@]5(C)[C@H]4[C@@H](O)C[C@]3(C)[C@]2(C(=O)CO)O1` (some centres not stated) [BUDESONIDE], the fraction unbound on albumin was 0.12.

For the compound `NC(=O)N1c2ccccc2C=Cc2ccccc21` [CARBAMAZEPINE], on albumin, the fraction unbound is 0.25.

In the case of `COC(=O)C1=C(C)NC(C)=C(C(=O)OCCN(C)Cc2ccccc2)C1c1cccc([N+](=O)[O-])c1` (configuration not stated) [NICARDIPINE], the fraction unbound at albumin is 0.05.

As for `CNC(=C[N+](=O)[O-])NCCSCc1csc(CN(C)C)n1` [NIZATIDINE], the fraction unbound at albumin is 0.65.

On to `O=C(c1cc(Cc2n[nH]c(=O)c3ccccc23)ccc1F)N1CCN(C(=O)C2CC2)CC1` [OLAPARIB], for which, in series [1], the lipophilicity (logP) was 1.95. Also, in [5], the microsomal CLint at 60 µM was 29 µL/min/mg.

One may read the logP as the decadic logarithm of the partition coefficient of the neutral form, usually between octanol and water. The IC50 is the point on the concentration scale where inhibition reaches its midpoint. Read a high IC50 as lower potency.
